Experimental data as given in ChEMBL document CHEMBL1811756, “Discovery of novel c-Met kinase inhibitors bearing a thieno[2,3-d]pyrimidine or furo[2,3-d]pyrimidine scaffold” (Bioorg Med Chem, 2011).
Active and inactive are the calls of the source. The rule behind the calls is not given here.

Legend:
[1] = target: T1, Hepatocyte growth factor receptor (Homo sapiens, UniProt P08581); experiment: Inhibition of c-Met after 60 mins by ELISA
Method in brief: (§1)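 ELISA on plates pre-coated with Poly(Glu,Tyr) 4:1 at 20 µg/mL. Detection used anti-phosphotyrosine PY99, then HRP anti-mouse IgG and o-phenylenediamine/H₂O₂, read at 490 nm. IC50 was calculated by the Logit method from ≥3 independent tests at six concentrations each.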

BaF3 [2] = experiment: Antiproliferative activity against […] BAF3 cells expressing TPR-Met assessed as inhibition of cell growth at 1 uM; format: functional; settings: Mus musculus
Method in brief: (§2)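 BaF3 cells stably expressing TPR-Met were seeded in 96-well plates. Next day they were exposed to compound at 10, 1 or 0.1 µM for 72 h. Growth was read by MTT at A570. Inhibition (%) = [1 − (A570/A570 control)] × 100.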

BaF3 [3] = experiment: Antiproliferative activity against […] BAF3 cells expressing TPR-Met assessed as inhibition of cell growth at 0.1 uM; format: functional; settings: Mus musculus; method in brief: as §2
[4] = target: T1, Hepatocyte growth factor receptor; experiment: Inhibition of c-Met at 10 uM after 60 mins by ELISA
Method in brief: (§3)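 c-Met tyrosine kinase ELISA with Poly(Glu,Tyr) 4:1 substrate and 10 µM ATP in HEPES pH 7.4 buffer with Mg²⁺/Mn²⁺, run 60 min at 37 °C. Phosphotyrosine was detected with PY99 and an HRP secondary antibody, read at 490 nm. Percent inhibition was measured at a single compound concentration.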

BaF3 [5] = experiment: Antiproliferative activity against […] BAF3 cells expressing TPR-Met assessed as inhibition of cell growth at 10 uM; format: functional; settings: Mus musculus; method in brief: as §2
[6] = target: T1, Hepatocyte growth factor receptor; experiment: Inhibition of c-Met at 1 uM after 60 mins by ELISA; method in brief: as §3
[7] = target: Receptor tyrosine-protein kinase erbB-4 (Homo sapiens, UniProt Q15303); experiment: Inhibition of ERBB4; method in brief: as §1
Mus musculus = experiment: Toxicity in nude mouse xenografted with human U87MG cells assessed as body weight loss at 100 mg/kg, ip for 3 weeks; format: organism-based, U-87MG ATCC; design: dose 100 mg/kg, route intraperitoneal; settings: in vivo, 504 h
Method in brief: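 Nude mice bearing U-87MG tumor fragments were dosed ip 7 days/week for 3 weeks, n = 6 per group, versus vehicle controls. Body weight was monitored during treatment.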

Ephrin type-B receptor 2 = target: T2, Ephrin type-B receptor 2 (Homo sapiens, UniProt P29323); experiment: Inhibition of EPHB2; method in brief: as §1
T2 sequence (P29323 whole entry): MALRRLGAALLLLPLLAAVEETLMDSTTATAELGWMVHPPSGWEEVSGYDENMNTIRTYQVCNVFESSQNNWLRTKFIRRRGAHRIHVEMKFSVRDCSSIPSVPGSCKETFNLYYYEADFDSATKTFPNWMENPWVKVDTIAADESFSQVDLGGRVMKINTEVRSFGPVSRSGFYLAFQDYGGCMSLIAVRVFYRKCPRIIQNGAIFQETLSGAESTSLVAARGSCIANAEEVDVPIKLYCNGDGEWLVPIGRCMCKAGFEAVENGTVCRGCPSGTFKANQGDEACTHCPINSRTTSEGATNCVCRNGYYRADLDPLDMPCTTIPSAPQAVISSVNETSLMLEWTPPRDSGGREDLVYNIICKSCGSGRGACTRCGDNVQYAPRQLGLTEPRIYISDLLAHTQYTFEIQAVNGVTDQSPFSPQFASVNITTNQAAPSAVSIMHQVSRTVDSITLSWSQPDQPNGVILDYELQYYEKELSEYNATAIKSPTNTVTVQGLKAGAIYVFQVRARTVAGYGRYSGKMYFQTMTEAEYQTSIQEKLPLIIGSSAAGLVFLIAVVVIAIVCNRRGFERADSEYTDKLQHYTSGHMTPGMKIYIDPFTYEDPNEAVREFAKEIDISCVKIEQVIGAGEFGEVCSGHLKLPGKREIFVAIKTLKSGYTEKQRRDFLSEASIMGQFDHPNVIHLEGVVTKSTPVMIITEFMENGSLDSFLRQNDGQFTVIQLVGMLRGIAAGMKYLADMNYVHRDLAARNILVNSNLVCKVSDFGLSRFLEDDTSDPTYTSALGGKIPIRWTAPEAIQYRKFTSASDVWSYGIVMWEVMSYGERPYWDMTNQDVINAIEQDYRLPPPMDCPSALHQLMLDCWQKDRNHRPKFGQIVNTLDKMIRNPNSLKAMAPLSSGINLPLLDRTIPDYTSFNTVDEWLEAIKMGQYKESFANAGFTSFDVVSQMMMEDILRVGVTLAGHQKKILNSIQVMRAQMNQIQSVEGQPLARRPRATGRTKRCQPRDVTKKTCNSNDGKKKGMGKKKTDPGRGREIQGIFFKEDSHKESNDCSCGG

[8] = Aqueous solubility of the compound; format: physicochemical; settings: buffer
[9] = target: Insulin-like growth factor 1 receptor (Homo sapiens, UniProt P08069); experiment: Inhibition of IGF1R; method in brief: as §1
[10] = target: Fibroblast growth factor receptor 1 (Homo sapiens, UniProt P11362); experiment: Inhibition of FGFR1; method in brief: as §1
Fibroblast growth factor receptor 1, sequence (P11362 whole entry): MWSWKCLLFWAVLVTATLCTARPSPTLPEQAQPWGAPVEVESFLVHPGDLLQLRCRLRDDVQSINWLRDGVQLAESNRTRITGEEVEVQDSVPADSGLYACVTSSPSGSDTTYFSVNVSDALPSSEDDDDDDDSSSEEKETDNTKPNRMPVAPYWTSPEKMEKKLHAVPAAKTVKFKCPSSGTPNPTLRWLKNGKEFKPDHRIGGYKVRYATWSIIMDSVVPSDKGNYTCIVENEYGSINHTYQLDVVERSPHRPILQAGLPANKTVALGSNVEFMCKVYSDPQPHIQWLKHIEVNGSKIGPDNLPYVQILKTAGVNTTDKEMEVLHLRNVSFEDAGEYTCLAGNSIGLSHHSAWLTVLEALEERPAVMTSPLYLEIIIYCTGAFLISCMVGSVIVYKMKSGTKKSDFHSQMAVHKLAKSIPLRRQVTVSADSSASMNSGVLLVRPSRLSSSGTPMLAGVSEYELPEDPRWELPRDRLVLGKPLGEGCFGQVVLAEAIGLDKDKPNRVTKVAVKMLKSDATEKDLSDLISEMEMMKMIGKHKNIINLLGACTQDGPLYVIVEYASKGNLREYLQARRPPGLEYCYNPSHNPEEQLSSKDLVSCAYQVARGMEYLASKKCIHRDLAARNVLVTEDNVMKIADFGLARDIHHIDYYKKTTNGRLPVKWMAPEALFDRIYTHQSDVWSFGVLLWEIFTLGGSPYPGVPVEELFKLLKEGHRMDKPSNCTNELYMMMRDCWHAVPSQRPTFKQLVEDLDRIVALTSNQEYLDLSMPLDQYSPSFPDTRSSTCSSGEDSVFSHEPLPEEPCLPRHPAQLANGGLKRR

[11] = Half life in mouse at 10 mg/kg, iv and 20 mg/kg, po; format: ADME, organism-based; settings: in vivo
Method in brief: (§4)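 Pharmacokinetics were run in mice after a single dose of 10 mg/kg iv or 20 mg/kg po.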

[12] = Clearance in mouse at 10 mg/kg, iv; format: ADME, organism-based; design: dose 10 mg/kg, route intravenous; settings: in vivo; method in brief: as §4
[13] = target: Receptor tyrosine-protein kinase erbB-2 (Homo sapiens, UniProt P04626); experiment: Inhibition of ERBB2; method in brief: as §1
[14] = target: T1, Hepatocyte growth factor receptor; settings: BaF3, 0.1-10 uM
[15] = target: Vascular endothelial growth factor receptor 1 (Homo sapiens, UniProt P17948); experiment: Inhibition of FLT1; method in brief: as §1
[16] = target: Proto-oncogene tyrosine-protein kinase Src (Homo sapiens, UniProt P12931); experiment: Inhibition of c-SRC; method in brief: as §1
Proto-oncogene tyrosine-protein kinase Src, sequence (P12931 2-536 limits assumed): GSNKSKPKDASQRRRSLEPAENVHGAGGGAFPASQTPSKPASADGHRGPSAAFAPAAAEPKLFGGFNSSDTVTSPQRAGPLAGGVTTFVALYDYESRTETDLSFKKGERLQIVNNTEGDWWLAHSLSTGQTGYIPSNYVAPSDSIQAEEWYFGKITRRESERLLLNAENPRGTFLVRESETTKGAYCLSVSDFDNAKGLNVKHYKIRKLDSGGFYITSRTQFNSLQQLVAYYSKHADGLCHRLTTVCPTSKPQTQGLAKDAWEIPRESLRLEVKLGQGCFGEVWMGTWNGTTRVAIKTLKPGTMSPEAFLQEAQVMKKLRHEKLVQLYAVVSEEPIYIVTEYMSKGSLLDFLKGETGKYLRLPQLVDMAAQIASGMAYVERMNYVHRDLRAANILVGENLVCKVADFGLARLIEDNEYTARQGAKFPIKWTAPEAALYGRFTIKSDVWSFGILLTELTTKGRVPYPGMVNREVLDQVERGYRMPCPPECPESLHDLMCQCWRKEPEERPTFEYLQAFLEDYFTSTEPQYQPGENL

[17] = target: T1, Hepatocyte growth factor receptor; settings: BaF3, 0.1 to 10 uM
[18] = target: Tyrosine-protein kinase ABL1 (Homo sapiens, UniProt P00519); experiment: Inhibition of Abl; method in brief: as §1
[19] = Oral bioavailability in mouse at 20 mg/kg; format: ADME, organism-based; settings: in vivo; method in brief: as §4
[20] = target: Proto-oncogene tyrosine-protein kinase receptor Ret (Homo sapiens, UniProt P07949); experiment: Inhibition of RET; method in brief: as §1
Proto-oncogene tyrosine-protein kinase receptor Ret, sequence (P07949 whole entry): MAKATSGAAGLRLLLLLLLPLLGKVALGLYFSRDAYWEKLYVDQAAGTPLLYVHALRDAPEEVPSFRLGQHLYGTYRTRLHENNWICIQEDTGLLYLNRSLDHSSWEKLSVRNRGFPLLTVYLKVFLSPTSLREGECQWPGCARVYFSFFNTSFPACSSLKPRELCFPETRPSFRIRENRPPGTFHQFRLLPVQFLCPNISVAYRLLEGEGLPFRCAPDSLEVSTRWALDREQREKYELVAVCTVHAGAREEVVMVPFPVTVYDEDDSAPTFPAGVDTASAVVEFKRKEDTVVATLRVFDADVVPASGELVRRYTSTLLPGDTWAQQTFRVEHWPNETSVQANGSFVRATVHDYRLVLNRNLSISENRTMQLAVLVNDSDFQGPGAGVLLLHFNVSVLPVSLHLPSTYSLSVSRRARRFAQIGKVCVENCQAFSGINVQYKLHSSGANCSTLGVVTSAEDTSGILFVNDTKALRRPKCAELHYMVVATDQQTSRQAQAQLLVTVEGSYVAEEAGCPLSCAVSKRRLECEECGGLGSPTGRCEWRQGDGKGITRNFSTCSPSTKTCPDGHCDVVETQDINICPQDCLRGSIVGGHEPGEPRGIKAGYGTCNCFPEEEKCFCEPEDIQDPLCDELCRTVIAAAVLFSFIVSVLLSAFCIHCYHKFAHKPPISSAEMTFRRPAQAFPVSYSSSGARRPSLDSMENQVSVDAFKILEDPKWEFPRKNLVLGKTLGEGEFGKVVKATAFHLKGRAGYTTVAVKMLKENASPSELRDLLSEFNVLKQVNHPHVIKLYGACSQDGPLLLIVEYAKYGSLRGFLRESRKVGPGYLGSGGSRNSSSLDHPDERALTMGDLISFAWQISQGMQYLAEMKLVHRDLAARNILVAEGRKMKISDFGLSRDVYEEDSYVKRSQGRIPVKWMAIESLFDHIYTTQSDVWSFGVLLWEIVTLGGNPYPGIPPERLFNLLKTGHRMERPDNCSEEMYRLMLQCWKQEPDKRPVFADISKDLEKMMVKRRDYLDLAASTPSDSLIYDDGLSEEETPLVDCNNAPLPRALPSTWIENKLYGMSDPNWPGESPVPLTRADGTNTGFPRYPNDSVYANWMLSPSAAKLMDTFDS

Ephrin type-A receptor 2 = Ephrin type-A receptor 2 (Homo sapiens, UniProt P29317); experiment: Inhibition of EPHA2; method in brief: as §1
[21] = target: Macrophage-stimulating protein receptor (Homo sapiens, UniProt Q04912); experiment: Inhibition of RON; method in brief: as §1
[22] = target: Platelet-derived growth factor receptor alpha (Homo sapiens, UniProt P16234); experiment: Inhibition of PDGFRalpha; method in brief: as §1
Platelet-derived growth factor receptor alpha, sequence (P16234 whole entry): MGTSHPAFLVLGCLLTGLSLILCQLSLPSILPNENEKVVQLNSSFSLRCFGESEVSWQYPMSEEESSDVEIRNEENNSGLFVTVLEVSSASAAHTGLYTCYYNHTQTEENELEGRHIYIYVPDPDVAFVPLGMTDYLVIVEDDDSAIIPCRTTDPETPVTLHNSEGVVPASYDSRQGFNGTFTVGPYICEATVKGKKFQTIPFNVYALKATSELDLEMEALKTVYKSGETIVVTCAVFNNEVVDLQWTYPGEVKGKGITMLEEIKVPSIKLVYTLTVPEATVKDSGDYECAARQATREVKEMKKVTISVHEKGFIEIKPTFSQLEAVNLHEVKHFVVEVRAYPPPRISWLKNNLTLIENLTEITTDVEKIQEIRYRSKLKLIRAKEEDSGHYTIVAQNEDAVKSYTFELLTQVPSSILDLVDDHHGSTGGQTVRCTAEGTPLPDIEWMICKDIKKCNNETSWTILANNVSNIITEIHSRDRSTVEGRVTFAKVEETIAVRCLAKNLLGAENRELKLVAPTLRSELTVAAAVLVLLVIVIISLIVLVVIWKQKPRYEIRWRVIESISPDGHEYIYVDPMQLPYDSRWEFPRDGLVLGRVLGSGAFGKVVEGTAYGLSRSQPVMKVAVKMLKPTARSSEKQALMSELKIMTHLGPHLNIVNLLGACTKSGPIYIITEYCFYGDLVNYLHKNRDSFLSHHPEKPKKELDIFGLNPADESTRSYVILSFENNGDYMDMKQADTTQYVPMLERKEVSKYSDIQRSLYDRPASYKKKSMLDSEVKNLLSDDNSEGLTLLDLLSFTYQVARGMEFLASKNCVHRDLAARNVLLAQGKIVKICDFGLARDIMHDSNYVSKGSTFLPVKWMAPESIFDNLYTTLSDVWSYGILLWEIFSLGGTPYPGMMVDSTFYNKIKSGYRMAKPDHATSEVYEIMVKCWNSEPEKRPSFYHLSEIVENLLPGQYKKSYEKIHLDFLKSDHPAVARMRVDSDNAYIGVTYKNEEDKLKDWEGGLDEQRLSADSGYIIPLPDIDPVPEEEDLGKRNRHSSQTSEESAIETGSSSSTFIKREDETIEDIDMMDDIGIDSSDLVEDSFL

[23] = Antitumor activity against human U87MG cells xenografted in nude mouse assessed as inhibition of tumor growth at 100 mg/kg; format: functional, U-87MG ATCC; settings: U-87 MG

T1 sequence (P08581 whole entry): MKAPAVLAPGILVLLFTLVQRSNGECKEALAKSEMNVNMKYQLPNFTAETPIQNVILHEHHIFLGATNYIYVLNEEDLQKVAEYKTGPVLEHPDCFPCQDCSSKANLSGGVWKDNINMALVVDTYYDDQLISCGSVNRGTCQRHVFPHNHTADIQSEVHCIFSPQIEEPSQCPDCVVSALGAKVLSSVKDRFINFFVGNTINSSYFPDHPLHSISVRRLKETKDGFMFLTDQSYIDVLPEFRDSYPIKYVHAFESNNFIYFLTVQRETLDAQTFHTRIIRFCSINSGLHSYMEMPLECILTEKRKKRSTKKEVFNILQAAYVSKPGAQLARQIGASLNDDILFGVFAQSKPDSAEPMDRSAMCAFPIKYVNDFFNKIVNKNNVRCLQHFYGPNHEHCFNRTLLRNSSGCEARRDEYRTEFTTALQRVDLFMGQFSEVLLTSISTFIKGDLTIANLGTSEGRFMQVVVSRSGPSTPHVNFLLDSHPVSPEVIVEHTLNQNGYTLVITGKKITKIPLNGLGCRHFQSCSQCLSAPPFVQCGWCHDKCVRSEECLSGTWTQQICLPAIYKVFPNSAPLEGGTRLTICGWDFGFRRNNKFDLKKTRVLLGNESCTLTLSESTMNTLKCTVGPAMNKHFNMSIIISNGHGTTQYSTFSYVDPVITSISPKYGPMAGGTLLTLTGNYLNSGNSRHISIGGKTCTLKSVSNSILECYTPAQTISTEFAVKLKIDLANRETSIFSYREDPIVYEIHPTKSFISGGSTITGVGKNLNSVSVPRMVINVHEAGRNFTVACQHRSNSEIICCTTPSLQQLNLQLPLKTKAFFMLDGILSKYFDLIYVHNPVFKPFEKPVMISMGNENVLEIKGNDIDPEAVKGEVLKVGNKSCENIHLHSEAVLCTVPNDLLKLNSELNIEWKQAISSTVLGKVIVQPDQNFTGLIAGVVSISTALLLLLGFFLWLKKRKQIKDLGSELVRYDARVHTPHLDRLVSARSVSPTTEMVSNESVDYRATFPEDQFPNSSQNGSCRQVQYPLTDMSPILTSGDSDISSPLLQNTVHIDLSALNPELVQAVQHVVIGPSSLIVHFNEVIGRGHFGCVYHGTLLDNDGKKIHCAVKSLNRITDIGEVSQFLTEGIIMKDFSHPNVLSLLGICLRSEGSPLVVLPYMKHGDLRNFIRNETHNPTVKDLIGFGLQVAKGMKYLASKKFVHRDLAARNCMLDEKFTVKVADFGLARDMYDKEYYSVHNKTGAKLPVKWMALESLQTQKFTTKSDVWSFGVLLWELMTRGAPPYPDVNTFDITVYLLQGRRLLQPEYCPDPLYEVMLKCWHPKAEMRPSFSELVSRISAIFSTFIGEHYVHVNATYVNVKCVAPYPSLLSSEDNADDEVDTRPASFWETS

SMILES	IC50 [1] [nM]	inhibition at 1 µM (BaF3 [2]) [%]	inhibition at 0.1 µM (BaF3 [3]) [%]	inhibition [4] [%]	inhibition at 10 µM (BaF3 [5]) [%]	further results
Cc1ccc(-c2csc3ncnc(Oc4ccc(NC(=O)c5cccn(-c6ccc(F)cc6)c5=O)cc4F)c23)s1	42	60.6	-2.3	85.5	95	–
CS(=O)(=O)c1nc(Oc2ccc(NC(=O)c3cccn(-c4ccc(F)cc4)c3=O)cc2F)c2c(-c3ccccc3)coc2n1	> 10000	–	–	36.7	–	–
COc1ccc(-c2csc3ncnc(Oc4ccc(NC(=O)c5cccn(-c6ccc(F)cc6)c5=O)cc4F)c23)cc1OC	123	–	–	99.9	–	–
O=C(Nc1ccc(Oc2ncnc3sc4c(c23)CCCCC4)c(F)c1)c1cccn(-c2ccc(F)cc2)c1=O	> 10000	–	–	23.4	–	–
O=C(Nc1ccc(Oc2ncnc3sccc23)c(F)c1)c1cccn(-c2ccc(F)cc2)c1=O	> 10000	-6.5	-12.8	14.3	5.3	–
[N-]=[N+]=Nc1nc(Oc2ccc(NC(=O)c3cccn(-c4ccc(F)cc4)c3=O)cc2F)c2c(-c3ccccc3)coc2n1	> 10000	–	–	18.5	–	–
O=C(Nc1ccc(Oc2ncnc3scc(-c4ccc(-c5ccccc5)cc4)c23)c(F)c1)c1cccn(-c2ccc(F)cc2)c1=O	–	–	–	80.4	–	inhibition [6]: < 50%
Cc1nc(Oc2ccc(NC(=O)c3cccn(-c4ccc(F)cc4)c3=O)cc2F)c2c3c(sc2n1)CCCC3	> 10000	–	–	31.2	–	–
O=C(Nc1ccc(Oc2ncnc3occ(-c4ccccc4)c23)c(F)c1)c1cccn(-c2ccc(F)cc2)c1=O	69.8	14.6	-6.9	84.9	93.7	–
O=C(Nc1ccc(Oc2ncnc3sc4c(c23)CCC4)c(F)c1)c1cccn(-c2ccc(F)cc2)c1=O	> 10000	–	–	12.3	–	–
O=C(Nc1ccc(Oc2ncnc3scc(-c4ccc(F)c(F)c4)c23)c(F)c1)c1cccn(-c2ccc(F)cc2)c1=O	65.7	13.9	-1.1	88.4	89.7	–
COc1nc(Oc2ccc(NC(=O)c3cccn(-c4ccc(F)cc4)c3=O)cc2F)c2c(-c3ccccc3)coc2n1	> 10000	–	–	31.7	–	–
COc1ccc(-c2csc3ncnc(Oc4ccc(NC(=O)c5cccn(-c6ccc(F)cc6)c5=O)cc4F)c23)cc1	46.5	91.1	-10.1	90	94.3	–
O=C(Nc1ccc(Oc2ncnc3occ(-c4ccc(F)cc4)c23)c(F)c1)c1cccn(-c2ccc(F)cc2)c1=O	310	-5.8	-4.7	80.9	76.3	–
O=C(Nc1ccc(Oc2ncnc3sc(-c4ccccc4)cc23)c(F)c1)c1cccn(-c2ccc(F)cc2)c1=O	> 10000	–	–	10.6	–	–
O=C(Nc1ccc(Oc2ncnc3scc(-c4ccc5ccccc5c4)c23)c(F)c1)c1cccn(-c2ccc(F)cc2)c1=O	–	–	–	92.1	–	inhibition [6]: < 50%
Cc1coc2ncnc(Oc3ccc(NC(=O)c4cccn(-c5ccc(F)cc5)c4=O)cc3F)c12	> 10000	–	–	16.5	–	–
CSc1nc(Oc2ccc(NC(=O)c3cccn(-c4ccc(F)cc4)c3=O)cc2F)c2c(-c3ccccc3)coc2n1	> 10000	2	10.3	33.4	14.9	–
O=C(Nc1ccc(Oc2ncnc3scc(-c4ccc(C(F)(F)F)cc4)c23)c(F)c1)c1cccn(-c2ccc(F)cc2)c1=O	191	–	–	83.8	–	–
O=C(Nc1ccc(Oc2ncnc3occ(-c4cccs4)c23)c(F)c1)c1cccn(-c2ccc(F)cc2)c1=O	> 10000	-9.3	-12.1	46.6	-5.4	–
CNc1nc(Oc2ccc(NC(=O)c3cccn(-c4ccc(F)cc4)c3=O)cc2F)c2c(-c3ccccc3)coc2n1	–	–	–	78.2	–	inhibition [6]: < 50%
O=C(Nc1ccc(Oc2ncnc3scc(-c4ccccc4)c23)c(F)c1)c1cccn(-c2ccc(F)cc2)c1=O	35.7	69.5	-10.5	94.3	94.6	IC50 [7]: > 10 µM; Activity (Mus musculus): Non-toxic; IC50 (Ephrin type-B receptor 2): > 10 µM; solubility [8]: Insoluble; IC50 [9]: > 10 µM; IC50 [10]: > 10 µM; half-life [11]: 100 min; clearance [12]: 47.2 mL/min/kg; IC50 [13]: > 10 µM; inhibition [14]: Active; IC50 [15]: > 10 µM; IC50 [16]: > 10 µM; inhibition [17]: Active; IC50 [18]: > 10 µM; bioavailability [19]: 5%; IC50 [20]: > 10 µM; IC50 (Ephrin type-A receptor 2): > 10 µM; IC50 [21]: 50.4 nM; IC50 [22]: > 10 µM
COc1cc2nccc(Oc3ccc(NC(=S)NC(=O)Cc4ccccc4)cc3F)c2cc1OC	–	–	–	–	–	inhibition in vivo at 100 mg/kg [23]: 70%
O=C(Nc1ccc(Oc2ncnc3scc(-c4ccc(F)cc4)c23)c(F)c1)c1cccn(-c2ccc(F)cc2)c1=O	68	30.8	12.9	71.9	92.2	–
Cc1nc(Oc2ccc(NC(=O)c3cccn(-c4ccc(F)cc4)c3=O)cc2F)c2c(-c3cccs3)coc2n1	> 10000	-2.8	0.6	24.3	-9.7	–
